Assay results taken from ChEMBL document CHEMBL1155674, “New isomalabaricane triterpenes from the marine sponge Stelletta globostellata that induce morphological changes in rat fibroblasts” (J Nat Prod, 2000).
Active and inactive are the calls of the source. The rule behind the calls is not given here.

What was measured:
[1] = tested on: 3Y1 cell line; test: Induction of morphological changes in rat 3Y1 cells assessed as lost pseudopodia at 0.2 uM before washing; assay type: functional, cell-based
How it was run: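 3Y1 B clone 1-6 fibroblasts, kept subconfluent in DMEM/10% fetal calf serum at 37 °C under 5% CO2, were seeded at 2 × 10⁴ cells/mL and incubated 24 h. Samples in MeOH were added. Morphology was checked by phase-contrast microscopy at 1, 5 and 24 h and on day 5. Some cultures were washed with fresh medium to test reversibility.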

[2] = Cytotoxicity against rat 3Y1 cells after 72 hrs by MTT assay; assay type: cell-based
How it was run: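 3Y1 rat embryonic fibroblasts (B clone 1-6) in DMEM with 10% fetal calf serum were seeded at 300 cells/well and incubated 24 h. Samples were added, then plates were held 72 h at 37 °C. MTT (5 mg/mL in Ca/Mg-free PBS) was added for 4 h, formazan was dissolved in DMSO, and absorbance was read at 540 nm to give GI50.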

[3] = tested on: P388; test: Cytotoxicity against mouse P388 cells by MTT assay; assay type: functional
[4] = tested on: Candida albicans; test: Antimicrobial activity against Candida albicans at 100 ug/disk; assay type: functional, organism-based
[5] = tested on: Umbelopsis ramanniana; test: Antimicrobial activity against Mortierella ramanniana at 100 ug/disk; assay type: functional, organism-based
[6] = tested on: Penicillium chrysogenum; test: Antimicrobial activity against Penicillium chrysogenum at 100 ug/disk; assay type: functional, organism-based
[7] = tested on: Bacillus subtilis; test: Antimicrobial activity against Bacillus subtilis at 100 ug/disk; assay type: functional, organism-based
[8] = tested on: Escherichia coli; test: Antimicrobial activity against Escherichia coli at 100 ug/disk; assay type: functional, organism-based
[9] = tested on: Pseudomonas aeruginosa; test: Antimicrobial activity against Pseudomonas aeruginosa at 100 ug/disk; assay type: functional, organism-based
[10] = tested on: Staphylococcus aureus; test: Antimicrobial activity against Staphylococcus aureus at 100 ug/disk; assay type: functional, organism-based
[11] = Induction of cell death in rat 3Y1 cells at 0.2 uM after 5 days without washing; conditions: 3y1, 120 h
[12] = Cytotoxicity against rat 3Y1 cells at 18 uM after 72 hrs by MTT assay; assay type: cell-based; conditions: 3y1, 72 h
[13] = tested on: P388; test: Cytotoxicity against mouse P388 cells at 18 uM by MTT assay; assay type: functional, cell-based
[14] = Induction of cell death in rat 3Y1 cells at 0.2 uM after 5 days after washing; assay type: cell-based; conditions: 3y1, 120 h

Row | SMILES | Activity [1] | GI50 at 72 h [2] [µM] | GI50 [3] [µM] | Activity [4] | Activity [5] | Activity [6] | Activity [7] | Activity [8] | Activity [9] | Activity [10] | Activity [11] | Activity [12] | Activity [13] | Activity [14]
1 | CC(=O)O[C@H]1CC[C@@]2(C)[C@@H](CC[C@]3(C)/C(=C(C)/C=C/C=C(\C)[C@@H](O)CC=C(C)C)C(=O)C[C@@H]23)C1(C)C [STELLIFERIN A] | Active | 0.034 | 0.021 | inactive | inactive | inactive | inactive | inactive | inactive | inactive | Active |  |  | 
2 | CC(=O)O[C@@H]1CC[C@@]2(C)[C@@H](CC[C@]3(C)/C(=C(\C)C(=O)/C=C/C(C)=C/C=C/C(C)(C)O)C(=O)C[C@@H]23)[C@@]1(C)C(=O)[O-].[Na+] [GLOBOSTELLATIC ACID A] |  |  |  |  |  |  |  |  |  |  |  | Non-toxic | Not toxic | 
3 | CC(=O)O[C@@H](CC=C(C)C)/C(C)=C/C=C/C(C)=C1\C(=O)C[C@H]2[C@@]3(C)CC[C@@H](OC(C)=O)[C@](C)(CO)[C@@H]3CC[C@]12C | Active | 0.052 | 0.16 | inactive | inactive | inactive | inactive | inactive | inactive | inactive |  |  |  | Active
4 | COc1cccc2c1C(=O)c1c(O)c3c(c(O)c1C2=O)C[C@@](O)(C(=O)CO)C[C@@H]3O[C@H]1C[C@H](N)[C@H](O)[C@H](C)O1 [DOXORUBICIN] |  | 0.0038 | 0.012 |  |  |  |  |  |  |  |  |  |  | 
5 | CC(C)=CCC/C(C)=C/C=C/C(C)=C1\C(=O)C[C@H]2[C@@]3(C)CC[C@H](O)C(C)(C)[C@@H]3CC[C@]12C [STELLIFERIN D] | Active | 0.018 | 0.024 | inactive | inactive | inactive | inactive | inactive | inactive | inactive | Active |  |  | 
6 | CC(C)=CCC/C(C)=C/C=C/C(C)=C1\C(=O)C[C@H]2[C@@]3(C)CC[C@H](O)[C@](C)(CO)[C@@H]3CC[C@]12C | Active | 0.06 | 0.19 | inactive | inactive | inactive | inactive | inactive | inactive | inactive | Active |  |  | 
7 | CC(=O)O[C@@H]1CC[C@@]2(C)[C@@H](CC[C@]3(C)/C(=C(C)/C=C/C=C(\C)[C@@H](O)CC=C(C)C)C(=O)C[C@@H]23)[C@@]1(C)CO | Active | 0.046 | 0.18 | inactive | inactive | inactive | inactive | inactive | inactive | inactive |  |  |  | Active
8 | CC(=O)O[C@H]1C[C@H]2[C@@]3(C)CC[C@H](OC(C)=O)C(C)(C)[C@@H]3CC[C@]2(C)/C1=C(C)/C=C/C=C(\C)[C@H](CC=C(C)C)OC(C)=O |  | 1.3 | 1.6 |  |  |  |  |  |  |  |  |  |  | 
